Legend:
Plasmodium falciparum [1] = assay: Antimalarial activity against chloroquine-resistant Plasmodium falciparum Dd2 infected human erythrocytes at 5 uM after 72 hrs as inhibition of [3H]hypoxanthine uptake; type: functional
In short: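 Single-point screen of Dd2 asexual blood stages in human red cells at final concentrations of 1 μM and 5 μM, with 72 h drug exposure and [3H]hypoxanthine pulse over the final 24 h. Read-out was percent inhibition of label uptake. Compounds giving >50% inhibition at 5 μM were re-screened.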

[2] = biological target: Heat shock 70 kDa protein (Plasmodium falciparum) (UniProt P11144); assay: Inhibition of Plasmodium falciparum Hsp70 ATPase activity assessed as residual enzyme activity at 300 uM relative to control
Chain of Heat shock 70 kDa protein (Plasmodium falciparum) (P11144 whole entry): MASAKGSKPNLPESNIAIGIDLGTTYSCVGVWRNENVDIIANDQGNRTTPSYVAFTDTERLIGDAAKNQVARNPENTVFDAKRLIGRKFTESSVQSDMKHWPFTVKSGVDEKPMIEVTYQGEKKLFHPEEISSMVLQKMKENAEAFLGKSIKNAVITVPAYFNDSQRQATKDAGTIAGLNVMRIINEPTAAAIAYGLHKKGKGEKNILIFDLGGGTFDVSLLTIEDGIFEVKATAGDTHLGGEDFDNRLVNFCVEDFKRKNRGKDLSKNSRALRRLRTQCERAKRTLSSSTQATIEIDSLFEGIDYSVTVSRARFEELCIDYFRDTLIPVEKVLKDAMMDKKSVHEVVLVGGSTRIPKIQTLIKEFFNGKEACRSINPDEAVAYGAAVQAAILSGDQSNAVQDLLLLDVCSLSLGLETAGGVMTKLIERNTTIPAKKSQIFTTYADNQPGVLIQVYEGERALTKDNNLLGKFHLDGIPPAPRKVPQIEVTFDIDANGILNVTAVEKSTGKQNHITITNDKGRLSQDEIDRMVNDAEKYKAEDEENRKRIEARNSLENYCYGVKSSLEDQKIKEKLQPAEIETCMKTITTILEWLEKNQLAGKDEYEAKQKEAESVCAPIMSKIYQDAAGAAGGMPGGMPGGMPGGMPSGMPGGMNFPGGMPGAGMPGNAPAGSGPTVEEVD
In short: (§1)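 Steady-state ATPase assay with P. falciparum Hsp70, yeast Ssa1 or human Hsp70. Compound at 300 μM final; activity standardized to an equal volume of DMSO, set to 1. Values are means of 6 independent experiments, ±SD where shown.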

Plasmodium falciparum [3] = assay: Effect on Plasmodium falciparum Hsp70 ATPase activity assessed as fold change in Kcat at 100 uM relative to control
In short: (§2)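 Single-turnover ATPase assay measuring kCAT of recombinant P. falciparum Hsp70 (E. coli Rosetta 2, Ni-chelate then Q-Sepharose purified), yeast Ssa1, or human HSPA1A (E. coli-expressed, untagged or His6). Optional J-domain partners: Hlj1 1.1 μM; Ydj1 0.045 μM with Ssa1, 0.9 μM with Pf or human Hsp70. Compound at 100 μM final; activity expressed as a fraction of the DMSO-only reaction under the same conditions, set to 1.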

[4] = biological target: Heat shock protein SSA1 (Saccharomyces cerevisiae S288c) (UniProt P10591); assay: Effect on Saccharomyces cerevisiae Ssa1 ATPase activity assessed as fold change in Kcat at 100 uM in presence of J-domain containing yeast HlJ1 co-chaperone relative to control; in short: as §2
Chain of Heat shock protein SSA1 (Saccharomyces cerevisiae S288c) (P10591 whole entry): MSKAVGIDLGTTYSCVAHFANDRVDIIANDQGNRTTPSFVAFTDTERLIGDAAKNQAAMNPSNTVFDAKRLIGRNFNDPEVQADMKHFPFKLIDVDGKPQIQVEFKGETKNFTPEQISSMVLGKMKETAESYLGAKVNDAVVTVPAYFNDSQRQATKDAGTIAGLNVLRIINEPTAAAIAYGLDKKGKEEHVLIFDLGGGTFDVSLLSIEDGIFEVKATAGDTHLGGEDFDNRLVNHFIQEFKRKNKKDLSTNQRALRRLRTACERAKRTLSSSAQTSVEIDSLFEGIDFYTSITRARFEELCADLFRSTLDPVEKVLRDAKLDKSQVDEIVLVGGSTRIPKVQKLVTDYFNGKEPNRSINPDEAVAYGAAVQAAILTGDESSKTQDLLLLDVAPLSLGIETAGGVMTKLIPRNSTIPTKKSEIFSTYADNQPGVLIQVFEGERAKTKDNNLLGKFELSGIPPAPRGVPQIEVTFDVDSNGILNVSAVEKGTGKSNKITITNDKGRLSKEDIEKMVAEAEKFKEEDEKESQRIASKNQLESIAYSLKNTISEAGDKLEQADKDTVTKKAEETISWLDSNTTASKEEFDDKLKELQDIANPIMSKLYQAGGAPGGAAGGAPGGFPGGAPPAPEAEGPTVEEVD

[5] = Cytotoxicity against human HepG2 cells; type: cell-based
In short: (§3)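 GI50 measured in HepG2 hepatocellular carcinoma and WI-38 embryonic diploid lung cells, calculated relative to a DMSO (negative) control.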

[6] = biological target: Heat shock 70 kDa protein 1A (Homo sapiens) (UniProt P0DMV8); assay: Inhibition of human HSPA1A ATPase activity assessed as residual enzyme activity at 300 uM relative to control; in short: as §1
Chain of Heat shock 70 kDa protein 1A (Homo sapiens) (P0DMV8 2-641 limits assumed): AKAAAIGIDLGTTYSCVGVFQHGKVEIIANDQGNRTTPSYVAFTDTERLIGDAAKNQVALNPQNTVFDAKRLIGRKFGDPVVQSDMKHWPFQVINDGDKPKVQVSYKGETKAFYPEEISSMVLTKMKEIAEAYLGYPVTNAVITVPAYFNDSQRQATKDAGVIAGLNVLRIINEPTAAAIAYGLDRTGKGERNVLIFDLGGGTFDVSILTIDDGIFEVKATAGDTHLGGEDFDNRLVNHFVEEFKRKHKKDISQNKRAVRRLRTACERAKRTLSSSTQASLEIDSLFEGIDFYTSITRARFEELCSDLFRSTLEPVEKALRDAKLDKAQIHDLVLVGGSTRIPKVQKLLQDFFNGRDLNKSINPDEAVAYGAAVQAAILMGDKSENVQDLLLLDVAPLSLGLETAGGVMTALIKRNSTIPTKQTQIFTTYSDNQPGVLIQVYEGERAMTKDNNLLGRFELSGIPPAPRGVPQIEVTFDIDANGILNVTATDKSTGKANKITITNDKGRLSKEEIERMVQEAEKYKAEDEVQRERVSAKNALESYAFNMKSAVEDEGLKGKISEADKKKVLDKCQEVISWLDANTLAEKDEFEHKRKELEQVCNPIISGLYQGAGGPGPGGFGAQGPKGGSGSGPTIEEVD

[7] = biological target: Heat shock protein SSA1 (Saccharomyces cerevisiae) (UniProt P10591); assay: Effect on yeast Hsp70 Ssa1 ATPase activity assessed as fold change in Kcat at 100 uM relative to control
Plasmodium falciparum [8] = assay: Effect on Plasmodium falciparum Hsp70 ATPase activity assessed as fold change in Kcat at 100 uM in presence of J-domain containing yeast HlJ1 co-chaperone relative to control; in short: as §2
[9] = biological target: Heat shock protein SSA1 (Saccharomyces cerevisiae S288c) (UniProt P10591); assay: Effect on Saccharomyces cerevisiae Ssa1 ATPase activity assessed as fold change in Kcat at 100 uM in presence of J-domain containing yeast Ydj1 co-chaperone relative to control; in short: as §2
[10] = Cytotoxicity against human WI38 cells; type: cell-based, WI-38; in short: as §3
[11] = biological target: Heat shock protein SSA1 (Saccharomyces cerevisiae S288c) (UniProt P10591); assay: Effect on Saccharomyces cerevisiae Ssa1 ATPase activity assessed as fold change at 100 uM in Kcat relative to control; in short: as §2
[12] = biological target: Heat shock 70 kDa protein 1A (Homo sapiens) (UniProt P0DMV8); assay: Effect on human HSPA1A ATPase activity assessed as fold change in Kcat at 100 uM presence of J-domain containing yeast Ydj1 co-chaperone relative to control; in short: as §2
[13] = biological target: Heat shock 70 kDa protein 1A (Homo sapiens) (UniProt P0DMV8); assay: Effect on human HSPA1A ATPase activity assessed as fold change in Kcat at 100 uM relative to control; in short: as §2
[14] = biological target: Heat shock 70 kDa protein 1A (Homo sapiens) (UniProt P0DMV8); assay: Effect on human HSPA1A ATPase activity assessed as fold change in Kcat at 100 uM in presence of J-domain containing Hdj1 co-chaperone relative to control
Plasmodium falciparum [15] = assay: Antimalarial activity against chloroquine-resistant Plasmodium falciparum Dd2 infected human erythrocytes after 72 hrs by [3H]hypoxanthine uptake; type: functional, organism-based
In short: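 Asexual blood-stage P. falciparum Dd2 (chloroquine-resistant) in human erythrocytes, exposed to compound for 72 h, with [3H]hypoxanthine added for the last 24 h. Dose-response series were run, and IC50 was calculated by linear regression on the linear portions of plotted uptake values. Chloroquine was included as an internal control.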

[16] = biological target: Heat shock protein SSA1 (Saccharomyces cerevisiae S288c) (UniProt P10591); assay: Inhibition of Saccharomyces cerevisiae Ssa1 ATPase activity assessed as residual enzyme activity at 300 uM relative to control; in short: as §1
[17] = biological target: Heat shock 70 kDa protein 1A (Homo sapiens) (UniProt P0DMV8); assay: Inhibition of human Hsp70 ATPase activity assessed as reduction of rate of ATP hydrolysis; parameters: scale not given: the % may be the effect or the level left

| Compound | inhibition at 5 µM (Plasmodium falciparum [1]) [%] | fold change (FC) [2] | fold change (FC) (Plasmodium falciparum [3]) | fold change (FC) [4] | GI50 [5] [µM] | fold change (FC) [6] | fold change (FC) [7] | fold change (FC) (Plasmodium falciparum [8]) | fold change (FC) [9] | GI50 [10] [µM] | fold change (FC) [11] | fold change (FC) [12] | fold change (FC) [13] | fold change (FC) [14] | IC50 (Plasmodium falciparum [15]) [µM] | fold change (FC) [16] | Activity [17] [%] |
| --- | --- | --- | --- | --- | --- | --- | --- | --- | --- | --- | --- | --- | --- | --- | --- | --- | --- |
| CCCCNC(=O)C(c1ccc(-c2ccccc2)cc1)N(CCN1CCOCC1)C(=O)CCCCCN1C(=O)NC(c2ccc([N+](=O)[O-])cc2)C(C(=O)OCc2ccccc2)=C1C (configuration not stated) | > 50 | 0.73 | 2.3 | -1.1 | > 10 | 0.74 | -1.6 | -1.3 | -2.6 | > 10 | -1.6 | 1 | 1 | 4.7 | 0.2 | 1 |  |
| CCOC(=O)C1=C(C)N(Cc2ccccc2)C(=O)NC1c1ccccc1OS(=O)(=O)c1ccccc1[N+](=O)[O-] (configuration not stated) | > 50 | 0.99 | 6.5 | 1 | > 10 | 0.74 | 2.1 | 1.4 | -1.3 | > 10 | 2.1 | -1.2 | 3.6 | 3.5 | 0.1 | 1.1 | 30 |
| CCOC(=O)C1=C(C)N(CCCCCC(=O)O)C(=O)NC1c1cccc([N+](=O)[O-])c1 (configuration not stated) | > 50 | 1.01 | 1.8 | 1 | > 10 | 0.85 | 1.3 | -1.1 | 1.1 | > 10 | 1.3 | -1.3 | 1.4 | 1.1 | 1.6 | 0.93 |  |
| CC(=O)O[C@H]1C(=O)[C@@]2(C)[C@H]([C@H](OC(=O)c3ccccc3)[C@]3(O)C[C@H](OC(=O)[C@H](O)[C@@H](NC(=O)c4ccccc4)c4ccccc4)C(C)=C1C3(C)C)[C@]1(OC(C)=O)CO[C@@H]1C[C@@H]2O [PACLITAXEL] |  |  |  |  | 0.001 |  |  |  |  | 0.0137 |  |  |  |  |  |  |  |
| CCOC(=O)C1=C(C)N(CCCC(=O)NCCn2c(-c3ccccc3)cc(C(=O)OC)c2C)C(=O)NC1c1ccc([N+](=O)[O-])cc1 (configuration not stated) | > 50 | 1.02 | 3.7 | -1.6 | > 10 | 0.8 | -1.3 | 1.5 | -1.6 | > 10 | -1.3 | -1.2 | 2 | 4.3 | 0.03 | 0.89 |  |
| COC(=O)C1=C(Cc2ccccc2)NC(=O)NC1c1ccc2ccccc2c1 (configuration not stated) | > 50 | 1 | 1.4 | -1.2 | > 10 | 0.7 | 2 | -1.2 | -1.3 | > 10 | 2 | -1.2 | 1.3 | 2.5 | 0.3 | 1.2 | 30 |
| CC1=C(C(=O)OCc2ccccc2)C(c2ccc([N+](=O)[O-])cc2)NC(=O)N1CCCC(=O)N(CCN1CCOCC1)C(C(=O)NC(C)(C)C)c1ccc(-c2ccccc2)cc1 (configuration not stated) | > 50 | 0.72 | 2.2 | 1 | > 10 | 0.82 | 1.2 | 1.4 | -1.5 | > 10 | 1.2 | -1.1 | 2 | 2.9 | 0.8 | 0.75 |  |
| CCCCN1C(=O)NC(c2ccc(OC)cc2)C(C(=O)OCc2ccccc2)=C1C (configuration not stated) | > 50 | 0.92 | 7.2 | 1 | > 10 | 0.8 |  | -1.1 | -1.1 | > 10 | 2.3 | 1.1 | 4.5 | 4.5 | 0.2 | 0.95 |  |
| CCCCCCN(C(=O)CCCCCN1C(=O)NC(c2ccc(-c3ccccc3)cc2)C(C(=O)OCc2ccccc2)=C1C)C(C(=O)NCCCC)C1CCCCC1 (configuration not stated) | > 50 | 0.74 | 2.9 | 1.2 | > 10 | 0.95 | -1.7 | -1.5 | -1.3 | > 10 | -1.7 | 1.1 | 2.3 | 2.8 | 1.1 | 0.97 |  |
| COC(=O)c1cc(-c2ccccc2)n(CCNC(=O)CCCCCN2C(=O)NC(c3ccc(-c4ccccc4)cc3)C(C(=O)OCc3ccccc3)=C2C)c1C (configuration not stated) | > 50 | 1.01 | 2.7 | -6.5 | > 10 | 0.72 |  | -1.1 | -1.7 | > 10 | 13.3 | 1.5 | 3.5 | 5.3 | 0.05 | 1.2 | 30 |

Source: ChEMBL document CHEMBL1152744, “Select pyrimidinones inhibit the propagation of the malarial parasite, Plasmodium falciparum” (Bioorg Med Chem, 2009)
